# IMP-1 inh – IMP-1 metallo-beta-lactamase inhibitors, primary screen, biochemical, epi-absorbance readout, Pseudomonas aeruginosa enzyme. metallo-beta-lactamase IMP-1 (Pseudomonas aeruginosa). purified IMP-1, nitrocefin hydrolysis, epi-absorbance fluorescence. inhibition, % at 5.6 µM. 0.45% of 290,000 active. AID 1556, 2009;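 active = inhibition above the mean plus 3 SD of all compounds in the same screening run, cut at about 4.5% in these data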
#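 Test system: recombinant IMP-1 enzyme, purified / Medium: HEPES buffer pH 7.1 with ZnSO4 and Brij 35 / Doses: single dose, 5.6 µM / Times: 25 °C, 15 min preincubation, 25 min reaction / Detection: Epi-absorbance via hydrolysed-nitrocefin quenching of white-plate fluorescence, 480/530 nm, EDTA stop / Evaluation: percent inhibition from optical density relative to buffer-blank wells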
# PHOSPHO1 block – PubChem AID 1565; inhibition, % at 13.3 µM; Phosphoethanolamine/phosphocholine phosphatase (Homo sapiens), Q8TCT1; 1.1% of 290,000 active; recombinant PHOSPHO1, absorbance phosphatase assay; in the data active = inhibition above about 60%
# Target sequence (Q8TCT1 whole entry, looked up): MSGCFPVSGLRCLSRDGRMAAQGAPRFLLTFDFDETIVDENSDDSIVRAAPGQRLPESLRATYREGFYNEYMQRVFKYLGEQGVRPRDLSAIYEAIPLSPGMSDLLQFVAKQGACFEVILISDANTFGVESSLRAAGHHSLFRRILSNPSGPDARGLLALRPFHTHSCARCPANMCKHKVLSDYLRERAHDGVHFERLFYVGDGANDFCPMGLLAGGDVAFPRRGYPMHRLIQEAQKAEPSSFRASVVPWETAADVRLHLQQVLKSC
# SUMO HTRF inh – inhibitors of in vitro SUMOylation cascade, primary screen, biochemical, HTRF, uHTS | inhibition, % at 35 µM | SUMO-conjugating enzyme UBC9 (Homo sapiens), P63279 | AID 2006, 2009 | HTRF SUMOylation assay, SAE1/SAE2 + UBC9 | 0.36% of 290,000 active; in the data active = inhibition above about 50%, passing the limit was not always enough
# Target sequence (P63279 whole entry, looked up): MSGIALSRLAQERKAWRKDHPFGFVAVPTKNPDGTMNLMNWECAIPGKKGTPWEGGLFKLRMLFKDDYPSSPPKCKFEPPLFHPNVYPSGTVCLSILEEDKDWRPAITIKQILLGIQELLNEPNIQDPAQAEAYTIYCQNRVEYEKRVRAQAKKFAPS
# NS3 helicase inh – inhibitors of HCV NS3 helicase, primary screen, biochemical, Cy5 molecular beacon fluorescence; Hepatitis C virus NS3 helicase; NS3 helicase DNA unwinding; inhibition, % at 10.9 µM; 0.56% of 290,000 active; AID 1800, 2009;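 active = inhibition above the mean of all tested compounds plus 3 SD, set per campaign, cut at about 35% in these data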
#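 Assay system: hepatitis C virus NS3 helicase domain fragment enzyme. Also added: annealed dual-labelled DNA beacon duplex, ATP-started. Timing: 1 h reaction at 25 °C, ATP-initiated. Technique: Cy5 fluorescence at 0 and 60 min, beacon hairpin quenching. Evaluation: % inhibition of unwinding. Replication: one well per compound.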
# VIM-2 inhibitor – VIM-2 metallo-beta-lactamase inhibitors, primary screen, biochemical, epi-absorbance readout, Pseudomonas aeruginosa enzyme; purified VIM-2, nitrocefin hydrolysis, epi-absorbance fluorescence; inhibition, % at 5.6 µM; 0.89% of 290,000 active; AID 1527, 2009;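 active = inhibition above the mean of all tested compounds plus 3 SD, cutoff set per screening run, cut at about 7.5% in these data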;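 note: red hydrolysis product quenches plate fluorescence so inhibitors raise well fluorescence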
# core dimer inh – inhibitors of HCV core protein dimerization, primary screen, biochemical, TR-FRET, high-throughput | TR-FRET GST/Flag-core106 dimerization, 1536-well | inhibition, % at 5 µM | 0.33% of 300,000 active | AID 1899, 2009;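 active = inhibition above the mean of all tested compounds plus 3 SD, set per screening campaign, cut at about 45% in these data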
#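 Assay system: Tagged HCV core106 pair (GST and Flag) | Buffer or medium: KF-containing HEPES buffer, pH 7.45, DTT, CHAPS, BSA | Also added: Eu donor and XL665 acceptor anti-tag antibodies | Dosing: One concentration, 5 µM, in 0.5% DMSO | Timing: 4 h at 22.5 °C | Technique: TR-FRET 671 and 617 nm emission | Repeats: Singlicate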
# Numbers stand for hits; 0 = inactive; - = no result given. An excerpt weighted towards active compounds, which were near 3.1% of everything screened.
SMILES,IMP-1 inh,PHOSPHO1 block,SUMO HTRF inh,NS3 helicase inh,VIM-2 inhibitor,core dimer inh
O=C(CSc1nccn1-c1ccc(Cl)cc1)Nc1ccc2c(c1)OCO2,0,89,0,0,0,0
CCOC(=O)c1c(CC(C)C)csc1/N=C/C1C(=O)CC(C)(C)CC1=O,9.1,0,0,0,0,0
CCCCn1c(SCC(=O)OCC)nc2c1c(=O)[nH]c(=O)n2C,0,0,0,0,0,0
CCn1c2ccccc2c2cc(NC(=O)CSc3nnc(-c4ccccc4OC)n3N)ccc21,0,78.5,0,0,0,0
CC(/C=N/n1c(-c2ccccc2)n[nH]c1=S)=C\c1ccco1,0,84.2,0,0,0,0
COc1ccc(Nc2cccccc2=O)cc1,0,62.0,0,0,0,0
CCCNC(=O)CN1C(=O)COc2ccc(S(=O)(=O)N3CC(C)CC(C)C3)cc21 (stereo unspecified),0,74,0,0,0,0
C/C(=N/N1CCN(Cc2cccc3ccccc23)CC1)c1ccco1,0,0,0,0,0,0
CC(/C=N/n1c(-c2ccc(C)cc2)n[nH]c1=S)=C\c1ccco1,0,0,0,0,0,0
CCOC(=O)COc1cccc(C2NC(=O)c3ccccc3O2)c1 (stereo unspecified),0,-,0,0,0,0
COc1cc(C(=S)N(C)C)ccc1O,0,69,0,0,0,0
CCCCC1=CC2=C(c3ccco3)C(=O)C(C)(OC(=O)c3ccc(OC)cc3)C(=O)C2=CN1C1CC1 (stereo unspecified),-,0,0,-,-,0
CCCOc1cc(N)ccc1C(=O)OCCN(CC)CC,-,-,-,-,-,0
COc1ccc(-c2csc(NC(=O)CSc3nc(C)nc4sc(C(=O)O)c(C)c34)n2)cc1,0,0,0,0,0,0
COc1ccc(-c2nnc3sc(C4CCCCC4)nn23)cc1OC,0,0,0,0,0,0
CC1c2cc3c(cc2CCN1C(=O)c1cccc(F)c1)OCCCO3 (stereo unspecified),0,0,0,0,0,0
O=C(Nc1ccc(NC(=O)c2cccs2)cc1)c1cccs1,0,0,0,0,0,0
O=C(Nc1cccc(S(=O)(=O)NC2=NCCC2)c1)c1cc(-c2ccco2)nc2ccccc12,0,0,86,45,0,76
NS(=O)(=O)c1ccc(NC(=S)NC(=O)c2ccc(-c3ccccc3)cc2)cc1,5.5,0,0,0,0,0
CCN(CC)c1ccc(C(=O)OCc2cc(=O)oc3cc(O)ccc23)cc1,0,0,0,0,0,49.7
CN(C)CCCNCCCNC(=O)/C=N/O,4.6,0,0,0,0,0
CCC/C(O)=C1\C(=O)CCCC1=NCCc1c(C)[nH]c2ccc(OC)cc12,0,0,0,0,0,0
O=C(O)CCCN1C(=O)/C(=C\c2ccc(-c3nc4ccccc4s3)o2)SC1=S,0,93,0,0,0,0
O=C(N/N=C/c1sc(=O)n(Cc2ccc(Br)cc2)c1Cl)c1ccco1,24,0,0,0,0,0
CC(C)CCNC(=O)c1cc2c(=O)n3ccccc3nc2s1,0,0,0,0,0,0
SMILES,IMP-1 inh,PHOSPHO1 block,SUMO HTRF inh,NS3 helicase inh,VIM-2 inhibitor,core dimer inh
O=C(NCc1ccc(Cl)cc1)c1ccc(Cn2cc(C(F)(F)F)ccc2=O)cc1,0,0,0,0,0,0
Cc1cccc(Nc2nc(-c3ccccn3)cs2)n1,0,71.4,0,0,0,0
CN(C)CCn1c(=O)n(Cc2ccco2)c(=O)c2c3c(sc21)CCCCC3,0,0,0,0,0,0
S=C(Nc1ccc(Br)cc1Cl)N1CCN(c2ccccn2)CC1,0,0,0,0,0,0
CCOC(=O)c1sc(NC(=O)Cn2nnc3sc4c(c3c2=O)CCC(C(C)(C)C)C4)nc1C (stereo unspecified),0,0,0,0,0,46
O=C1CSC(c2ccc(F)c(F)c2)N1c1ccccc1F (stereo unspecified),0,0,0,0,0,0
Cc1cc(/C=c2\sc3nc4ccccc4n3c2=O)c(C)n1-c1ccc(C(=O)O)cc1,0,0,0,0,0,-

# Assay outcomes as filed in PubChem.
